Test results: ChEMBL document CHEMBL3272286, “Inhibitors of Bacillus subtilis DNA polymerase III. Structure-activity relationships of 6-(phenylhydrazino)uracils” (J Med Chem, 1977)

How the values were obtained:
Bacillus subtilis [1] = experiment: Inhibition of HPUra/HPiCyt-resistant Bacillus subtilis DNA polymerase-3/azp-12 mutant using DNAase 1-treated DNA as template assessed as inhibition of dGTP truncated DNA synthesis by measuring incorporation of [3H]-TMP at 20 uM relative to control in presence of dithiothreitol
How it was run: (§1)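 dGTP-omitted pol III reaction, 30 °C, 5 min, in 0.05 mL: 20% glycerol, 50 mM Tris HCl pH 7.6, 10 mM MgCl2, 30 mM NaCl, 1.2 mM DNAase I-activated calf thymus DNA, 5 mM DTT, 0.1 mg/mL BSA, 10 μM each dATP, dCTP and [3H]-TTP, 0.005-0.1 unit enzyme. Read-out is acid-insoluble radioactivity. Ki is the inhibitor concentration giving 50% inhibition.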

Bacillus subtilis [2] = experiment: Inhibition of wild type Bacillus subtilis DNA polymerase-3 using DNAase 1-treated DNA as template assessed as inhibition of dGTP truncated DNA synthesis by measuring incorporation of [3H]-TMP at 20 uM in presence of dithiothreitol relative to control; how it was run: as §1
[3] = Inhibition of wild type Bacillus subtilis DNA polymerase-3 using DNAase 1-treated DNA as template assessed as inhibition of dGTP truncated DNA synthesis by measuring incorporation of [3H]-TMP in presence of dithiothreitol; how it was run: as §1
Bacillus subtilis [4] = experiment: Resistance ratio of Ki for HPUra/HPiCyt-resistant Bacillus subtilis DNA polymerase-3/azp-12 mutant to Ki for wild type Bacillus subtilis DNA polymerase-3
[5] = Inhibition of HPUra/HPiCyt-resistant Bacillus subtilis DNA polymerase-3/azp-12 mutant using DNAase 1-treated DNA as template assessed as inhibition of dGTP truncated DNA synthesis by measuring incorporation of [3H]-TMP in presence of dithiothreitol; how it was run: as §1
Bacillus subtilis [6] = experiment: Inhibition of wild type Bacillus subtilis DNA polymerase-3 using DNAase 1-treated DNA as template assessed as inhibition of dGTP truncated DNA synthesis by measuring incorporation of [3H]-TMP at 1 mM in presence of dithiothreitol relative to control; how it was run: as §1

Row | Ki [3] | further results | Compound
1 | 2.5 µM | inhibition (Bacillus subtilis [1]): 85%; inhibition (Bacillus subtilis [2]): 80% | Cc1cccc(NNc2cc(=O)[nH]c(=O)[nH]2)c1
2 | 51.2 µM |  | Cc1cc(NNc2cc(=O)[nH]c(=O)[nH]2)ccc1O
3 |  | Ratio Ki (Bacillus subtilis [4]): 30 | Nc1nc(NNc2ccc(O)cc2)cc(=O)[nH]1
4 | 209 µM |  | CS(=O)(=O)c1ccc(NNc2cc(=O)[nH]c(=O)[nH]2)cc1
5 | 0.8 µM |  | Cc1ccc(NNc2cc(=O)[nH]c(=O)[nH]2)cc1Cl
6 | 1.4 µM | Ki [5]: 2.1 µM | O=c1cc(NNc2ccccc2)[nH]c(=O)[nH]1
7 | 7.1 µM | Ki [5]: 76.4 µM | Nc1ccc(NNc2cc(=O)[nH]c(=O)[nH]2)cc1
8 | 0.9 µM | inhibition (Bacillus subtilis [1]): 95%; inhibition (Bacillus subtilis [2]): 91% | O=c1cc(NNc2ccc(Cl)cc2)[nH]c(=O)[nH]1
9 | 124 µM |  | Cc1cc(NNc2cc(=O)[nH]c(=O)[nH]2)cc(C)c1O
10 |  | inhibition (Bacillus subtilis [6]): < 10% | Cn1c(NNc2ccccc2)cc(=O)[nH]c1=O
11 | 26.3 µM |  | O=c1cc(NNc2ccc([N+](=O)[O-])cc2)[nH]c(=O)[nH]1
12 | 0.6 µM |  | O=c1cc(NNc2ccc(Cl)c(Cl)c2)[nH]c(=O)[nH]1
13 | 0.4 µM | Ratio Ki (Bacillus subtilis [4]): 50; Ki [5]: 20 µM | O=c1cc(NNc2ccc(O)cc2)[nH]c(=O)[nH]1
14 | 562 µM |  | CCc1ccccc1NNc1cc(=O)[nH]c(=O)[nH]1
15 |  | inhibition (Bacillus subtilis [6]): < 10% | Nc1cc(O)nc(O)n1
16 | 1.4 µM |  | Cc1ccc(NNc2cc(=O)[nH]c(=O)[nH]2)cc1C
17 |  | inhibition (Bacillus subtilis [6]): < 10% | NNc1cc(=O)[nH]c(=O)[nH]1

Row | Ki [3] | further results | Compound
18 | 3 µM | inhibition (Bacillus subtilis [1]): 93%; inhibition (Bacillus subtilis [2]): 82% | O=c1cc(NNc2ccc(F)cc2)[nH]c(=O)[nH]1
19 | 1.1 µM |  | O=c1cc(NNc2cccc(Cl)c2)[nH]c(=O)[nH]1
20 | 234 µM |  | Cc1ccccc1NNc1cc(=O)[nH]c(=O)[nH]1
21 | 0.5 µM |  | Cn1c(=O)cc(NNc2ccc(O)cc2)[nH]c1=O
22 | 1.4 µM |  | O=c1cc(NNc2cccc(Br)c2)[nH]c(=O)[nH]1
23 | 0.7 µM | inhibition (Bacillus subtilis [1]): 95%; inhibition (Bacillus subtilis [2]): 82% | O=c1cc(NNc2ccc(Br)cc2)[nH]c(=O)[nH]1
24 | 0.7 µM |  | O=c1cc(NNc2cccc(F)c2)[nH]c(=O)[nH]1
25 | 98 µM |  | O=C(O)c1ccc(NNc2cc(=O)[nH]c(=O)[nH]2)cc1
26 | 2300 µM |  | CCCCc1ccc(NNc2cc(=O)[nH]c(=O)[nH]2)cc1
27 | 480 µM |  | CN(Nc1cc(=O)[nH]c(=O)[nH]1)c1ccccc1
28 | 0.5 µM | Ki [5]: 0.4 µM | Cc1ccc(NNc2cc(=O)[nH]c(=O)[nH]2)cc1
29 | 1.6 µM |  | CCc1ccc(NNc2cc(=O)[nH]c(=O)[nH]2)cc1
30 | 8.8 µM |  | O=c1cc(NNc2ccc(O)c(Cl)c2)[nH]c(=O)[nH]1
31 | 560 µM |  | CC(=O)Nc1ccc(NNc2cc(=O)[nH]c(=O)[nH]2)cc1
32 | 1.6 µM |  | Cn1c(=O)cc(NNc2ccccc2)[nH]c1=O
33 | 7.2 µM |  | O=c1cc(NNc2ccccc2F)[nH]c(=O)[nH]1
